Experimental data of several laboratories.
pIC50: −log10 of the molar value.
Target: Cytochrome P450 2C19 (CYP2C19, Homo sapiens, UniProt P33261)
Read-out: enzyme activity
Mode: inhibitor

| SMILES | assay | system | conditions | quantity | result |
| --- | --- | --- | --- | --- | --- |
| CCc1cc(/C(C)=N/OCc2ccc(C3CCCCC3)c(C(F)(F)F)c2)ccc1CN1CC(C(=O)O)C1 |  | human, liver microsomes | 100 µM, 20 min | inhibition | 9.4% |
| C[C@@H](c1ccc2nccn2c1)n1nnc2ncc(-c3cnn(C)c3)nc21 |  | human, liver microsomes | pH 7.4 | pIC50 | 4.00 |
| N=C(N)N1CC=C(c2coc(C(=O)Nc3ccc(C4=CCN(C(=N)N)CC4)c(F)c3)c2)CC1 |  | liver microsomes | 10 µM | inhibition | 2.2% |
| CCN(Cc1cnc2nc(N)nc(N)c2n1)c1ccc(C(=O)N2CCC(C(=O)OC)CC2)cc1 | luciferase |  | 10 µM | inhibition | -11.1% |
| N=C(N)NCc1ccc(NC(=O)C23CCC(C(=O)Nc4ccc(C5=CCN(C(=N)N)CC5)cc4)(CC2)CC3)cc1 |  | liver microsomes | 10 µM | inhibition | 28.6% |
| Nc1nc(N)c2nc(CNc3ccc(C(=O)N4CCC(C(=O)O)CC4)cc3)cnc2n1 | luciferase |  | 10 µM | inhibition | -18.1% |
| C=CC(=O)Nc1cc(Nc2nccc(Nc3cc(Cl)c(F)cc3C(C)(C)O)n2)c(OC)cc1N1CC[C@@H](N(C)C)C1 |  | human, liver microsomes | 10 µM | inhibition | < 20% |
| COc1ccc(Oc2ccc(CN(Cc3ccccc3)Cc3cnc4nc(N)nc(N)c4n3)cc2)cc1 | luciferase |  | 10 µM | inhibition | 102% |
| O=C(Nc1c2c(cc3c1CCC3)CCC2)NS(=O)(=O)/C=C/c1nccs1 |  | human, liver microsomes | 2 µM, pH 7.4 | inhibition | 8.8% |
